This is an account of results in ChEMBL document CHEMBL3785023, “Development and Pharmacological Characterization of Selective Blockers of 2-Arachidonoyl Glycerol Degradation with Efficacy in Rodent Models of Multiple Sclerosis and Pain” (J Med Chem, 2016).

Active and inactive are the calls of the source.

The subject of data set [1] is Mus musculus. Nature of the data set: Analgesic activity in po dosed CD-1 mouse model of oxaliplatin-induced neuropathic pain assessed as reversal of lowering of threshold to cold stimuli administered on day 14 after oxaliplatin addition by cold plate test. The format is functional, organism-based.
The target of data set [2] is T1, Fatty-acid amide hydrolase 1 (Rattus norvegicus) (UniProt P97612).
T1 sequence (whole entry): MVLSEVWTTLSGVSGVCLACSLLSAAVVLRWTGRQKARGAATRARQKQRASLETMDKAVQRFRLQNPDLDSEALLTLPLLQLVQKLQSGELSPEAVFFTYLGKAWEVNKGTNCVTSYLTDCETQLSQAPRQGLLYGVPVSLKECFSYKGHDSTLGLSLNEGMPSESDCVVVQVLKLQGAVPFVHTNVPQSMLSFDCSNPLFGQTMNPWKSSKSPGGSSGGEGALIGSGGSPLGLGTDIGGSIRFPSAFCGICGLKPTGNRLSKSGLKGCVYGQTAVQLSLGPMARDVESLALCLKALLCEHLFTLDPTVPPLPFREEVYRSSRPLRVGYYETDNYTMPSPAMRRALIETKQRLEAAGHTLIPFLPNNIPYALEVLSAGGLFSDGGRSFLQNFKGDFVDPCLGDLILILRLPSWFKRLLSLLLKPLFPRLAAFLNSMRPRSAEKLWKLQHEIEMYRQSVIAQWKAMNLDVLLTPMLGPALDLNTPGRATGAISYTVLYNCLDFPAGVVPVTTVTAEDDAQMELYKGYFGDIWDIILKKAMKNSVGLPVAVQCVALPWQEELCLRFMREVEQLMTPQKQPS
The experiment in a line: Inhibition of FAAH in rat brain membranes up to 500 nM preincubated for 20 mins followed by fluorophosphonate-rhodamine addition measured after 30 mins by competitive affinity based proteomic profiling assay. In kind it is cell membranes. Conditions: Membrane. The gist of the method:
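Rat brain membranes (1 mg/mL) preincubated with 1–1000 nM inhibitor or DMSO for 20 min at 37 °C. FP-rhodamine then added and incubated a further 30 min at 37 °C. Samples run on SDS-PAGE and serine hydrolase bands quantified by in-gel fluorescence.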

Data set [3] relates to Mus musculus. The experiment in a line: Antinociceptive activity in CD-1 mouse assessed as inhibition of formalin-induced late phase pain response at 0.1 to 0.3 mg/kg, ip dosed 10 mins before formalin injection measured every 5 mins for 60 mins in presence of CB2 antagonist/inverse agonist AM630. The format is functional, organism-based. In outline:
(§1)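 Male CD-1 mice, n = 6 per group, injected with formalin (1.25% in saline, 30 μL) into the dorsal hind paw. Inhibitor (0.1 or 0.3 mg/kg i.p. in 0.5% DMSO/saline) given 10 min before formalin. Where used, AM251 or AM630 (1 mg/kg i.p.) given 10 min before the inhibitor. Time spent lifting, licking, shaking or flinching the injected paw recorded every 5 min over 60 min.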

For data set [4], the system named is Mus musculus. Nature of the data set: Antinociceptive activity in CD-1 mouse assessed as inhibition of formalin-induced late phase pain response at 0.1 to 0.3 mg/kg, ip dosed 10 mins before formalin injection measured every 5 mins for 60 mins in presence of CB1 antagonist/inverse agonist AM251. In kind it is functional, organism-based. The gist of the method:
as §1

Data set [5] concerns Mus musculus. The experiment in a line: Antinociceptive activity in CD-1 mouse assessed as inhibition of formalin-induced early phase pain response at 0.1 to 0.3 mg/kg, ip dosed 10 mins before formalin injection measured every 5 mins for 60 mins in presence of CB2 antagonist/inverse agonist AM630. In kind it is functional, organism-based. In outline: as §1
For data set [6], the system named is Heart. Nature of the data set: Cardiotoxicity in Langendorff-perfused Sprague-Dawley rat heart assessed as time duration of action potential at 0.001 uM by ECG analysis (reference value: 75.65 +/- 0.87 milliseconds). In kind it is toxicity, tissue-based.
The subject of data set [7] is Heart. The experiment in a line: Cardiotoxicity in Langendorff-perfused Sprague-Dawley rat heart assessed as corrected time duration of action potential at 0.01 uM by ECG analysis (reference value: 155.26 +/- 2.96 milliseconds). The format is toxicity, tissue-based.
Data set [8] deals with Heart. The experiment in a line: Cardiotoxicity in Langendorff-perfused Sprague-Dawley rat heart assessed as time duration of cardiac cycle length at 0.1 uM by ECG analysis (reference value: 238.38 +/- 9.23 milliseconds). The format is toxicity, tissue-based.
For data set [9], the system named is Heart. Nature of the data set: Cardiotoxicity in Langendorff-perfused Sprague-Dawley rat heart assessed as heart rate at 0.001 uM by ECG analysis (reference value: 252.78 +/- 9.28 bpm). The format is toxicity, tissue-based.
For data set [10], the system named is Heart. Nature of the data set: Cardiotoxicity in Langendorff-perfused Sprague-Dawley rat heart assessed as heart rate at 0.1 uM by ECG analysis (reference value: 252.78 +/- 9.28 bpm). The format is toxicity, tissue-based.
Data set [11] concerns Mus musculus. Nature of the data set: Toxicity in CD-1 mouse assessed as 2-AG level in pawskin at 0.3 mg/kg, ip by LC-MS analysis (reference value: 6.1 +/- 0.3 pmol/g). The format is organism-based. Conditions: in vivo. The gist of the method: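 Male CD-1 mice received 0.3 mg/kg i.p. in 0.5% DMSO/saline, with formalin (1.25%, 30 µL) injected into the dorsal hind paw. Paw skin or spinal cord was taken at 5 min post-dose. Tissue was homogenized in CHCl3/MeOH/50 mM Tris-HCl (2:1:1) containing d5-2-AG, extracted with chloroform and analysed by LC-MS. n = 4; ANOVA with Bonferroni test.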

In another data set the target is Cannabinoid receptor 1 (Homo sapiens, UniProt P21554). Nature of the data set: Displacement of [3H]-CP-55940 from human recombinant CB1 receptor expressed in HEK293 cells after 90 mins. In kind it is cell-based. In outline:
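Membranes from HEK-293 cells stably expressing human CB1 (Bmax 2.9 pmol/mg) or CB2 (Bmax 6.0 pmol/mg) incubated 90 min at 30 °C with [3H]-CP-55,940: 0.4 nM for CB1, 0.53 nM for CB2. Non-specific binding defined with 10 µM WIN 55212-2.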

Data set [12] concerns Mus musculus. Nature of the data set: Toxicity in CD-1 mouse assessed as changes in normal pain threshold at 3 to 10 mg/kg, po measured up to 60 mins by hot plate test. In kind it is organism-based. Conditions: in vivo, 1 h.
The next data set deals with T2, Monoglyceride lipase (Homo sapiens, UniProt Q99685).
T2 sequence (Q99685 whole entry): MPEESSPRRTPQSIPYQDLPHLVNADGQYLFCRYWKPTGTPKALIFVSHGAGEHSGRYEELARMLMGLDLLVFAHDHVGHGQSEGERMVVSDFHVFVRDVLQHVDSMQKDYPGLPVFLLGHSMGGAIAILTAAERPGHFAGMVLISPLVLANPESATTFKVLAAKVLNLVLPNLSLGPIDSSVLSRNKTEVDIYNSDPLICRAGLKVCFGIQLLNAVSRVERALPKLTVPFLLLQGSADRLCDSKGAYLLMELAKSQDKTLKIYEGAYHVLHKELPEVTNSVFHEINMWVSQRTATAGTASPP
The experiment in a line: Inhibition of recombinant C-terminal His6-tagged human MAGL expressed in Escherichia coli using 2-arachidonoyl-[3H]-glycerol as substrate preincubated for 10 mins followed by substrate addition measured after 20 mins by scintillation counting method. The gist of the method: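 Human recombinant MGL (10,000xg cytosolic fraction, 0.05 µg/sample) is pre-incubated with compound for 10 min. It is then incubated 20 min at 37 °C in 50 mM Tris-HCl pH 7.0 with 2-arachidonoyl-[3H]-glycerol diluted with unlabelled 2-AG. The mix is extracted with 2 vol CHCl3/MeOH 1:1, and [3H]-glycerol in the aqueous phase is counted by scintillation. Values are means of three experiments.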

Data set [13] has as its system Heart. The experiment in a line: Cardiotoxicity in Langendorff-perfused Sprague-Dawley rat heart assessed as time duration of action potential at 1 uM by ECG analysis (reference value: 75.65 +/- 0.87 milliseconds). The format is toxicity, tissue-based.

Chain of Cannabinoid receptor 1 (P21554 whole entry): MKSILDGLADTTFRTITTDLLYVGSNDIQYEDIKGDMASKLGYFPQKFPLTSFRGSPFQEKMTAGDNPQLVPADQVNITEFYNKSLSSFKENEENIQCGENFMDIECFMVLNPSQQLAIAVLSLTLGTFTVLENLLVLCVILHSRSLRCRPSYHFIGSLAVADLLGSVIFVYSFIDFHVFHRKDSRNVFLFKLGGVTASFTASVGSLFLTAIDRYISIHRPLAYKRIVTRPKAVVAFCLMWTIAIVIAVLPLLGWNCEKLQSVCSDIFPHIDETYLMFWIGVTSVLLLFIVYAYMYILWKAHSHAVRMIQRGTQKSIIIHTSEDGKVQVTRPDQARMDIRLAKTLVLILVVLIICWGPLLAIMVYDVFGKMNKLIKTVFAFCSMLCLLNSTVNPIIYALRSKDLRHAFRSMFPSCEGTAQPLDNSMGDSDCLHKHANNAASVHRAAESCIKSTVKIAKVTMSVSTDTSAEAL

As for `O=C1[C@H](c2ccc(F)cc2)[C@@H](c2ccc3c(c2)OCO3)N1C1CCN(C(=O)n2cncn2)CC1` (racemic) [listing 1 of 2 here], the Activity result with Mus musculus [1] was “Dose-dependent effect”. In addition, the inhibition result (in [2]; in the data set with Mus musculus [3]; with Mus musculus [4]; with Mus musculus [5]) was “inactive” each time.

Turning to `O=C1[C@H](c2ccc(F)cc2)[C@@H](c2ccc3c(c2)OCO3)N1C1CCN(C(=O)n2cncn2)CC1` (racemic) [listing 2 of 2 here], the Time in the data set with Heart [6] is 76.38 ms; in the data set on Heart [7] it was 156.3 ms; in the data set on Heart [8] it was 238.15 ms; in the data set on Heart [13], 76.02 ms. For the same molecule, the Activity in the data set with Heart [9] is 254.38 bpm; in the data set with Heart [10] it was 252.65 bpm; in the data set with Mus musculus [11] it was 11 pmol/g; in the data set with Mus musculus [12] it was “Non-toxic”. Further, the half-inhibitory concentration (IC50) – broadly, the midpoint of a concentration-inhibition curve – on Cannabinoid receptor 1 was greater than 10000 nM; at Monoglyceride lipase, 196 nM.
